Source: ChEMBL document CHEMBL1133614, “Novel radiotracers for imaging the serotonin transporter by positron emission tomography: synthesis, radiosynthesis, and in vitro and ex vivo evaluation of (11)C-labeled 2-(phenylthio)araalkylamines” (J Med Chem, 2000)

Experiments:
[1] = organism: Rattus norvegicus; assay: Biodistribution of radioactivity in rat cortex upon Tail-Vein injection of [11C]-labeled compound after 5 min; type: ADME, organism-based; details: in vivo, iv
[2] = organism: Rattus norvegicus; assay: Biodistribution of radioactivity in rat thalamus upon Tail-Vein injection of [11C]-labeled compound after 5 min; type: ADME, organism-based; details: in vivo, iv
[3] = organism: Rattus norvegicus; assay: Biodistribution of radioactivity in rat cerebellum upon Tail-Vein injection of [11C]-labeled compound after 60 min; type: ADME, organism-based; details: in vivo, iv, 1 h
[4] = organism: Rattus norvegicus; assay: Biodistribution of radioactivity in rat thalamus upon Tail-Vein injection of [11C]-labeled compound after 45 min; type: ADME, organism-based; details: in vivo, iv, 0.75 h
[5] = organism: Rattus norvegicus; assay: Biodistribution of radioactivity in rat thalamus upon Tail-Vein injection of [11C]-labeled compound after 30 min; type: ADME, organism-based; details: in vivo, iv, 0.5 h
[6] = molecular target: Sodium-dependent dopamine transporter (Homo sapiens, UniProt Q01959); assay: In vitro binding affinity on cloned Dopamine transporter
Outline: (§1)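 Competition binding in triplicate on membranes from cloned human transporters. Radioligands: SERT [3H]paroxetine 0.2 nM with 10.3 µg protein, NET [3H]nisoxetine 1.0 nM with 16.9 µg, DAT [3H]WIN 35,428 1.0 nM with 6.2 µg. Buffer 50 mM Tris-Cl pH 7.4 with 150 mM NaCl/5 mM KCl (SERT, NET) or 100 mM NaCl (DAT). Incubated 40 min at 37 °C, then filtered on PEI-soaked GF/B filters. Nonspecific binding set with duloxetine 1 µM (SERT), desipramine 10 µM (NET) or nomifensine 10 µM (DAT). IC50 from nonlinear fit; Ki by Cheng-Prusoff.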

[7] = organism: Rattus norvegicus; assay: Biodistribution of radioactivity in rat hippocampus upon Tail-Vein injection of [11C]-labeled compound after 60 min; type: ADME, organism-based; details: in vivo, iv, 1 h
[8] = organism: Rattus norvegicus; assay: Biodistribution of radioactivity in rat cerebellum upon Tail-Vein injection of [11C]-labeled compound after 15 min; type: ADME, organism-based; details: in vivo, iv, 0.25 h
[9] = organism: Rattus norvegicus; assay: Biodistribution of radioactivity in rat hippocampus upon Tail-Vein injection of [11C]-labeled compound after 45 min; type: ADME, organism-based; details: in vivo, iv, 0.75 h
[10] = organism: Rattus norvegicus; assay: Biodistribution of radioactivity in rat blood upon Tail-Vein injection of [11C]-labeled compound after 30 min; type: ADME, organism-based; details: in vivo, iv, 0.5 h
[11] = organism: Rattus norvegicus; assay: Biodistribution of radioactivity in rat cerebellum upon Tail-Vein injection of [11C]-labeled compound after 30 min; type: ADME, organism-based; details: in vivo, iv, 0.5 h
[12] = organism: Rattus norvegicus; assay: Biodistribution of radioactivity in rat cerebellum upon Tail-Vein injection of [11C]-labeled compound after 45 min; type: ADME, organism-based; details: in vivo, iv, 0.75 h
[13] = organism: Rattus norvegicus; assay: Biodistribution of radioactivity in rat striatum upon Tail-Vein injection of [11C]-labeled compound after 5 min; type: ADME, organism-based; details: in vivo, iv
[14] = organism: Rattus norvegicus; assay: Biodistribution of radioactivity in rat cerebellum upon Tail-Vein injection of [11C]-labeled compound after 5 min; type: ADME, organism-based; details: in vivo, iv
[15] = organism: Rattus norvegicus; assay: Biodistribution of radioactivity in rat hypothalamus upon Tail-Vein injection of [11C]-labeled compound after 15 min; type: ADME, organism-based; details: in vivo, iv, 0.25 h
[16] = organism: Rattus norvegicus; assay: Biodistribution of radioactivity in rat thalamus upon Tail-Vein injection of [11C]-labeled compound after 15 min; type: ADME, organism-based; details: in vivo, iv, 0.25 h
[17] = organism: Rattus norvegicus; assay: Biodistribution of radioactivity in rat hippocampus upon Tail-Vein injection of [11C]-labeled compound after 15 min; type: ADME, organism-based; details: in vivo, iv, 0.25 h
[18] = organism: Rattus norvegicus; assay: Biodistribution of radioactivity in rat striatum upon Tail-Vein injection of [11C]-labeled compound after 30 min; type: ADME, organism-based; details: in vivo, iv, 0.5 h
[19] = organism: Rattus norvegicus; assay: Biodistribution of radioactivity in rat striatum upon Tail-Vein injection of [11C]-labeled compound after 15 min; type: ADME, organism-based; details: in vivo, iv, 0.25 h
[20] = organism: Rattus norvegicus; assay: Biodistribution of radioactivity in rat blood upon Tail-Vein injection of [11C]-labeled compound after 15 min; type: ADME, organism-based; details: in vivo, iv, 0.25 h
[21] = Log P at pH 7.4; type: physicochemical; details: buffer
Outline: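 Partition of the radiolabelled compound between 1-octanol and 0.02 M phosphate buffer at pH 7.4.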

[22] = organism: Rattus norvegicus; assay: Biodistribution of radioactivity in rat hypothalamus upon Tail-Vein injection of [11C]-labeled compound after 5 min; type: ADME, organism-based; details: in vivo, iv
[23] = organism: Rattus norvegicus; assay: Biodistribution of radioactivity in rat hypothalamus upon Tail-Vein injection of [11C]-labeled compound after 60 min; type: ADME, organism-based; details: in vivo, iv, 1 h
[24] = organism: Rattus norvegicus; assay: Biodistribution of radioactivity in rat hippocampus upon Tail-Vein injection of [11C]-labeled compound after 5 min; type: ADME, organism-based; details: in vivo, iv
[25] = organism: Rattus norvegicus; assay: Biodistribution of radioactivity in rat cortex upon Tail-Vein injection of [11C]-labeled compound after 15 min; type: ADME, organism-based; details: in vivo, iv, 0.25 h
[26] = organism: Rattus norvegicus; assay: Biodistribution of radioactivity in rat striatum upon Tail-Vein injection of [11C]-labeled compound after 60 min; type: ADME, organism-based; details: in vivo, iv, 1 h
[27] = organism: Rattus norvegicus; assay: Biodistribution of radioactivity in rat blood upon Tail-Vein injection of [11C]-labeled compound after 60 min; type: ADME, organism-based; details: in vivo, iv, 1 h
[28] = organism: Rattus norvegicus; assay: Biodistribution of radioactivity in rat blood upon Tail-Vein injection of [11C]-labeled compound after 45 min; type: ADME, organism-based; details: in vivo, iv, 0.75 h
[29] = organism: Rattus norvegicus; assay: Biodistribution of radioactivity in rat thalamus upon Tail-Vein injection of [11C]-labeled compound after 60 min; type: ADME, organism-based; details: in vivo, iv, 1 h
[30] = organism: Rattus norvegicus; assay: Biodistribution of radioactivity in rat hypothalamus upon Tail-Vein injection of [11C]-labeled compound after 45 min; type: ADME, organism-based; details: in vivo, iv, 0.75 h
[31] = organism: Rattus norvegicus; assay: Biodistribution of radioactivity in rat cortex upon Tail-Vein injection of [11C]-labeled compound after 30 min; type: ADME, organism-based; details: in vivo, iv, 0.5 h
[32] = molecular target: Sodium-dependent serotonin transporter (Homo sapiens, UniProt P31645); assay: In vitro binding affinity on cloned Serotonin transporter; outline: as §1
[33] = organism: Rattus norvegicus; assay: Biodistribution of radioactivity in rat hypothalamus upon Tail-Vein injection of [11C]-labeled compound after 30 min; type: ADME, organism-based; details: in vivo, iv, 0.5 h
[34] = organism: Rattus norvegicus; assay: Biodistribution of radioactivity in rat blood upon Tail-Vein injection of [11C]-labeled compound after 5 min; type: ADME, organism-based; details: in vivo, iv
[35] = Half-life of washout rate of radioactivity from the cerebellum.; type: ADME, tissue-based
Outline: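 Rats received the 11C tracer by tail vein (3-30 MBq, 350-450 ng, buffered saline), 3 per time point. Cerebellar radioactivity (%ID/g) was followed over time after injection, and the half-life of its washout was derived from that time course.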

[36] = organism: Rattus norvegicus; assay: Biodistribution of radioactivity in rat hippocampus upon Tail-Vein injection of [11C]-labeled compound after 30 min; type: ADME, organism-based; details: in vivo, iv, 0.5 h
[37] = organism: Rattus norvegicus; assay: Biodistribution of radioactivity in rat cortex upon Tail-Vein injection of [11C]-labeled compound after 60 min; type: ADME, organism-based; details: in vivo, iv, 1 h
[38] = organism: Rattus norvegicus; assay: Biodistribution of radioactivity in rat cortex upon Tail-Vein injection of [11C]-labeled compound after 45 min; type: ADME, organism-based; details: in vivo, iv, 0.75 h
[39] = organism: Rattus norvegicus; assay: Biodistribution of radioactivity in rat striatum upon Tail-Vein injection of [11C]-labeled compound after 45 min; type: ADME, organism-based; details: in vivo, iv, 0.75 h
[40] = molecular target: Sodium-dependent noradrenaline transporter (Homo sapiens, UniProt P23975); assay: In vitro binding affinity on cloned Norepinephrine transporter
Outline: as §1, with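 “transporters.” for “transporters. Radioligands: SERT [3H]paroxetine 0.2 nM with 10.3 µg protein, NET [3H]nisoxetine 1.0 nM with 16.9 µg, DAT [3H]WIN 35,428 1.0 nM with 6.2 µg.”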

[41] = organism: Rattus norvegicus; assay: Biodistribution of radioactivity in rat blood upon Tail-Vein injection of [11C]-labeled compound after 30 min upon; type: ADME, organism-based; details: in vivo, iv, 0.5 h

Chain of Sodium-dependent serotonin transporter (P31645 whole entry): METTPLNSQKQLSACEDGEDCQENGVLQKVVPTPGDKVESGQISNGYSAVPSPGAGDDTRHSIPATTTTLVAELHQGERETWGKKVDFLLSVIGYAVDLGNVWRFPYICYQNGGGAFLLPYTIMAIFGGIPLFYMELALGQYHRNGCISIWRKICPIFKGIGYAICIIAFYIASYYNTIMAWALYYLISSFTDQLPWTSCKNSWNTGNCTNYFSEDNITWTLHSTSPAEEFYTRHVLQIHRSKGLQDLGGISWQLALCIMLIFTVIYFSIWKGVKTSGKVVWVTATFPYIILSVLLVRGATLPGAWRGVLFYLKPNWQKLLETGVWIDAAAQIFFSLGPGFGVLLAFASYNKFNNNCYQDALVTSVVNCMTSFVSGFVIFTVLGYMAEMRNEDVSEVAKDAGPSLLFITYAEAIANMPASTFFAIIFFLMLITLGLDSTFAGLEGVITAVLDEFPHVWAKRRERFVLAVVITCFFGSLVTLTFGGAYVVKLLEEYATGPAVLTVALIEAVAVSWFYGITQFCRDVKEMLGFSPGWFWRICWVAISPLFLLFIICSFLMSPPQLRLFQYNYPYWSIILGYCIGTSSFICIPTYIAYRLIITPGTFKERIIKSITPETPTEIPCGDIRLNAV
Chain of Sodium-dependent dopamine transporter (Q01959 whole entry): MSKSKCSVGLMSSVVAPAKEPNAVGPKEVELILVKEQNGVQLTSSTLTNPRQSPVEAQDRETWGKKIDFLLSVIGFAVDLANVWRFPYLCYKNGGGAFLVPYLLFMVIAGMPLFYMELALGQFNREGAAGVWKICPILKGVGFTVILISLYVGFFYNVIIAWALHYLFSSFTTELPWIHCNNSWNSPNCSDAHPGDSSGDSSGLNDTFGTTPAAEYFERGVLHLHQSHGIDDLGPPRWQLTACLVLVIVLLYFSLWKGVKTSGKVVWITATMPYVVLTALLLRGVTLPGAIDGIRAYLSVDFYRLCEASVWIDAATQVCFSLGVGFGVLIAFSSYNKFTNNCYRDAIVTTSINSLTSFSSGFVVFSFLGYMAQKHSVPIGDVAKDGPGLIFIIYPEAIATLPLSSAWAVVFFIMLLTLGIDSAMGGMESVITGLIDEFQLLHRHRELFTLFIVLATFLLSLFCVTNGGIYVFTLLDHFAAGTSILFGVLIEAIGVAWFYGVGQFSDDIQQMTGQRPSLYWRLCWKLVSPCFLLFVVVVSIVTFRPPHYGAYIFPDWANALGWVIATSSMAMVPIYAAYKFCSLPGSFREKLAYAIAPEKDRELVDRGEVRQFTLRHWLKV
Chain of Sodium-dependent noradrenaline transporter (P23975 whole entry): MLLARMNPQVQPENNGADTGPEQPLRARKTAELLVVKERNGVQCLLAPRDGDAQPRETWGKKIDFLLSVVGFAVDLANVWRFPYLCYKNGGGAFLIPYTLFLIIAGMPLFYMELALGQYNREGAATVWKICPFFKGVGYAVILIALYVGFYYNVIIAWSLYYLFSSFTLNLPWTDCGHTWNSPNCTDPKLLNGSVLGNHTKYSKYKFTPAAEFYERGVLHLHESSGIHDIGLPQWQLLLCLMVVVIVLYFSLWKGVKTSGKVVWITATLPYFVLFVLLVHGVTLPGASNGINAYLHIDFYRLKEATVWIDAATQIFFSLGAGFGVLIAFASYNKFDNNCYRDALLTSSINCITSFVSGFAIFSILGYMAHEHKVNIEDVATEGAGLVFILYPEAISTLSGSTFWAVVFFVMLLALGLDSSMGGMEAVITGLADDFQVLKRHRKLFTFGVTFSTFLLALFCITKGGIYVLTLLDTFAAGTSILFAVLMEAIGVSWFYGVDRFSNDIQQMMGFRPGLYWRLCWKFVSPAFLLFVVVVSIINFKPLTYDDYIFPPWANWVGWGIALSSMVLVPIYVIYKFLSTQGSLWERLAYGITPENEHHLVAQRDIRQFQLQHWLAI

Compound | ID/g [1] [%] | ID/g [2] [%] | ID/g [3] [%] | ID/g [5] [%] | Ki [6] [nM] | ID/g [7] [%] | ID/g [8] [%] | ID/g [11] [%] | ID/g [13] [%] | ID/g [14] [%] | ID/g [15] [%] | ID/g [16] [%] | ID/g [17] [%] | ID/g [18] [%] | ID/g [19] [%] | ID/g [20] [%] | ID/g [22] [%] | ID/g [23] [%] | ID/g [24] [%] | ID/g [25] [%] | also measured
CN(C)Cc1ccccc1Sc1ccc(C#N)cc1N [DASB] | 1.46 | 1.15 | 0.07 | 0.8 | 1420 | 0.35 | 0.54 | 0.27 | 1.24 | 0.76 | 1.39 | 1.21 | 1.06 | 0.77 | 1.24 | 0.31 | 1.25 | 0.62 | 1.13 | 1.29 | ID/g [4]: 0.64%; ID/g [9]: 0.49%; ID/g [10]: 0.22%; ID/g [12]: 0.13%; logD [21]: 2.707; ID/g [26]: 0.35%; ID/g [27]: 0.06%; ID/g [28]: 0.1%; ID/g [29]: 0.49%; ID/g [30]: 0.8%; ID/g [31]: 0.74%; Ki [32]: 1.1 nM; ID/g [33]: 1.02%; ID/g [34]: 0.58%; T1/2 [35]: 15.6 min; ID/g [36]: 0.72%; ID/g [37]: 0.32%; ID/g [38]: 0.48%; ID/g [39]: 0.55%
CN(C)Cc1ccccc1Sc1ccc(Cl)cc1N | 1.39 | 1.43 | 0.23 | 1.65 | 115 | 0.74 | 0.75 | 0.47 | 1.36 | 1.03 | 1.48 | 1.54 | 1.12 | 1.17 | 1.34 | 0.28 | 1.36 | 1.19 | 1.06 | 1.33 | Ki [40]: 230 nM; logD ([21]; read-out: logD): 3.55; ID/g [26]: 0.79%; ID/g [27]: 0.08%; ID/g [29]: 1.24%; ID/g [31]: 1.14%; Ki [32]: 0.27 nM; ID/g [33]: 1.47%; ID/g [34]: 0.39%; T1/2 [35]: 25.4 min; ID/g [36]: 1.04%; ID/g [37]: 0.73%; ID/g [41]: 0.14%
COc1ccc(Sc2ccccc2CN(C)C)c(N)c1 | 1.37 | 1.12 | 0.1 | 0.83 | 2650 | 0.38 | 0.52 | 0.27 | 1.19 | 0.8 | 1.31 | 1.13 | 0.98 | 0.76 | 1.07 | 0.17 | 1.22 | 0.63 | 1.09 | 1.11 | ID/g [4]: 0.71%; ID/g [9]: 0.56%; ID/g [10]: 0.13%; ID/g [12]: 0.2%; Ki [40]: 1990 nM; logD ([21]; read-out: logD): 2.83; ID/g [26]: 0.38%; ID/g [27]: 0.07%; ID/g [28]: 0.1%; ID/g [29]: 0.48%; ID/g [30]: 0.89%; ID/g [31]: 0.7%; Ki [32]: 1.89 nM; ID/g [33]: 1.08%; ID/g [34]: 0.3%; T1/2 [35]: 18.8 min; ID/g [36]: 0.74%; ID/g [37]: 0.36%; ID/g [38]: 0.54%; ID/g [39]: 0.58%
CN(C)Cc1ccccc1Sc1ccc(C(F)(F)F)cc1N | 1.09 | 1.07 | 0.28 | 1.07 | 2040 | 0.75 | 0.7 | 0.47 | 1.05 | 0.92 | 1.17 | 1.06 | 0.91 | 0.99 | 1.02 | 0.21 | 1.02 | 0.99 | 0.92 | 1.06 | Ki [40]: 1200 nM; logD ([21]; read-out: logD): 3.77; ID/g [26]: 0.72%; ID/g [27]: 0.12%; ID/g [29]: 0.89%; ID/g [31]: 0.98%; Ki [32]: 0.33 nM; ID/g [33]: 1.23%; ID/g [34]: 0.35%; T1/2 [35]: 32.3 min; ID/g [36]: 0.88%; ID/g [37]: 0.69%; ID/g [41]: 0.21%
